Measurements: ChEMBL document CHEMBL2177085 (J Med Chem, 2012)

Legend:
MKN-45 [1] = test: Induction of apoptosis in human MKN45 assessed as accumulation at subG1 phase at 5 uM incubated for 7 days by flow cytometry (reference value: 10.9 +/- 3.2%); type: functional
MKN-45 [2] = test: Cytotoxic activity against human MKN45 cells assessed as cell viability at 0.5 uM incubated for 5 days by MTT assay; type: functional; conditions: MKN-45, 120 h, read-out: Activity
Method in brief: (§1)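 MTT viability: exponentially growing cells, 10 000 viable cells/well in RPMI plated overnight, then exposed to test compounds for 3 days (HT-29, Molm-14) or 5 days (Mkn-45) at 37 °C, 5% CO2. MTT added for 4 h, then SDS/HCl solubilization overnight and absorbance read at 562 nm. Viability is expressed relative to untreated cells (100%). Triplicate.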

MKN-45 [3] = test: Cytotoxic activity against human MKN45 cells assessed as cell viability at 10 uM incubated for 5 days by MTT assay; type: functional; conditions: MKN-45, 120 h, read-out: Activity; method in brief: as §1
[4] = Inhibition of angiogenesis in chick embryo model assessed as reduction in vessel growth at 26 nM incubated for 24 hrs; type: functional, Gallus gallus
Method in brief: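 White leghorn eggs incubated at 37.5 °C, 62% humidity. At 70 h, albumen removed and shell windowed. From 75 h, 15 agarose pellets (from a 26 mM DMSO stock in 2% agarose; final concentration 26 nM) placed on the area vasculosa.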

MKN-45 [5] = test: Cytotoxic activity against human MKN45 cells assessed as cell viability at 20 uM incubated for 5 days by MTT assay; type: functional; conditions: MKN-45, 120 h, read-out: Activity; method in brief: as §1
HT-29 [6] = test: Cytotoxic activity against human HT-29 cells assessed as cell viability at 2.6 uM incubated for 3 days by MTT assay; type: functional; conditions: HT-29, 72 h, read-out: Activity; method in brief: as §1
HT-29 [7] = test: Cytotoxic activity against human HT-29 cells assessed as cell viability at 52 uM incubated for 3 days by MTT assay; type: functional; conditions: HT-29, 72 h, read-out: Activity; method in brief: as §1
MKN-45 [8] = test: Cytotoxic activity against human MKN45 cells assessed as cell viability at 1 uM incubated for 5 days by MTT assay; type: functional; conditions: MKN-45, 120 h, read-out: Activity; method in brief: as §1
MKN-45 [9] = test: Induction of apoptosis in human MKN45 assessed as accumulation at subG1 phase at 10 uM incubated for 7 days by flow cytometry (reference value: 10.9 +/- 3.2%); type: functional
MKN-45 [10] = test: Cytotoxic activity against human MKN45 cells assessed as cell viability at 50 uM incubated for 5 days by MTT assay; type: functional; conditions: MKN-45, 120 h, read-out: Activity; method in brief: as §1
HT-29 [11] = test: Cytotoxic activity against human HT-29 cells assessed as cell viability at 7.9 uM incubated for 3 days by MTT assay; type: functional; conditions: HT-29, 72 h, read-out: Activity
Method in brief: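 HT-29 cells in exponential growth were seeded at 10 000 viable cells per well in RPMI and left overnight. They were then exposed to compound for 3 days at 37 °C under 5% CO₂. MTT was added for 4 h, followed by overnight solubilisation in 10% SDS/0.01 M HCl and absorbance at 562 nm. Viability is expressed as % of untreated cells (100%), in triplicate.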

MKN-45 [12] = test: Cytotoxic activity against human MKN45 cells assessed as cell viability at 5 uM incubated for 5 days by MTT assay; type: functional; conditions: MKN-45, 120 h, read-out: Activity; method in brief: as §1
MKN-45 [13] = test: Induction of apoptosis in human MKN45 assessed as accumulation at subG1 phase at 20 uM incubated for 7 days by flow cytometry (reference value: 10.9 +/- 3.2%); type: functional
MKN-45 [14] = test: Induction of apoptosis in human MKN45 assessed as accumulation at subG1 phase at 15 uM incubated for 7 days by flow cytometry (reference value: 10.9 +/- 3.2%); type: functional
HT-29 [15] = test: Cytotoxic activity against human HT-29 cells assessed as cell viability at 26 uM incubated for 3 days by MTT assay; type: functional; conditions: HT-29, 72 h, read-out: Activity; method in brief: as §1
MKN-45 [16] = test: Induction of apoptosis in human MKN45 assessed as accumulation at subG1 phase at 1 uM incubated for 7 days by flow cytometry (reference value: 10.9 +/- 3.2%); type: functional
HUVEC [17] = test: Induction of apoptosis in human HUVEC assessed as accumulation at subG1 phase at 2.6 uM incubated for 4 days by flow cytometry (reference value: 15.4 +/- 1.5%); type: functional
HUVEC [18] = test: Induction of apoptosis in human HUVEC assessed as accumulation at subG1 phase at 0.79 uM incubated for 4 days by flow cytometry (reference value: 15.4 +/- 1.5%); type: functional
[19] = biological target: T1, Receptor-type tyrosine-protein kinase FLT3 (Homo sapiens, UniProt P36888); test: Inhibition of FLT3
T1 sequence (P36888 whole entry): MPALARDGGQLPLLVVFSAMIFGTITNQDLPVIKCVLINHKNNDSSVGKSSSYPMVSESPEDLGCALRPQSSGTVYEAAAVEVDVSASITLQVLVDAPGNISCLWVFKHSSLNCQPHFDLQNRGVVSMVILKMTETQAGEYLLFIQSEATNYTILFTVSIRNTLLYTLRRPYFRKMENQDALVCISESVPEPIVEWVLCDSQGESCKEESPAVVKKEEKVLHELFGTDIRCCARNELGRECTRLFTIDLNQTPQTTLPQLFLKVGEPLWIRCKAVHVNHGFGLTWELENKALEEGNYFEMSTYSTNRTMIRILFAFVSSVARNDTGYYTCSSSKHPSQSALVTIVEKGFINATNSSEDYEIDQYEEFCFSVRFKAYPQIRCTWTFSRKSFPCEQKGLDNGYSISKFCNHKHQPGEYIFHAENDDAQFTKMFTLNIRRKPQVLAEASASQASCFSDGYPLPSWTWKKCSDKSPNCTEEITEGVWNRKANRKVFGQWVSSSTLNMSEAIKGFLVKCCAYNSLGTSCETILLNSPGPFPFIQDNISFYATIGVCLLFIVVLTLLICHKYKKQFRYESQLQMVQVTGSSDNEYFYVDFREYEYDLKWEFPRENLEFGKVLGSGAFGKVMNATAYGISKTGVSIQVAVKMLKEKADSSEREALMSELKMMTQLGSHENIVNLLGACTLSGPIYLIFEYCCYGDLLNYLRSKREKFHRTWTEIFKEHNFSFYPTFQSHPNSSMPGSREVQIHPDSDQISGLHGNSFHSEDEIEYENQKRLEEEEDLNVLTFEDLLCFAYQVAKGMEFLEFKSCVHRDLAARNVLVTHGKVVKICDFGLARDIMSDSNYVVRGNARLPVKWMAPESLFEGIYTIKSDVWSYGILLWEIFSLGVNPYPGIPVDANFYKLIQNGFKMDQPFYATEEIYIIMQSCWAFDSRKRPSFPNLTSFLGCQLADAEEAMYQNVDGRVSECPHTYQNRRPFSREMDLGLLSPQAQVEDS
Method in brief: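 Run as an outsourced kinase profiling service (Millipore IC50 Profiler), with the protocol referred to the provider. Gives IC50 values and residual activity at 10 μM test compound. Compounds tested in duplicate.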

HT-29 [20] = test: Induction of apoptosis in human HT-29 assessed as accumulation at subG1 phase at 1.18 uM incubated for 7 days by flow cytometry (reference value: 3.4 +/- 0.9%); type: functional
Method in brief: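 HT-29 cells, 1.5 × 10⁵ per well, plated overnight, then exposed for 7 days to irinotecan at 1.18 μM, alone or with 7.9 μM test compound. Cells were trypsinized and stained for 1 h at 4 °C in PI buffer (sodium citrate, Triton X-100, PI). Sub-G1 fraction measured by flow cytometry (Nicoletti method). Drug-free control used as baseline. Triplicate.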

Structure (SMILES)	Activity (MKN-45 [1]) [%]	viability at 0.5 µM (MKN-45 [2]) [%]	viability at 10 µM (MKN-45 [3]) [%]	inhibition (INH) [4] [%]	viability at 20 µM (MKN-45 [5]) [%]	viability at 2.6 µM (HT-29 [6]) [%]	viability at 52 µM (HT-29 [7]) [%]	viability at 1 µM (MKN-45 [8]) [%]	Activity (MKN-45 [9]) [%]	viability at 50 µM (MKN-45 [10]) [%]	viability at 7.9 µM (HT-29 [11]) [%]	viability at 5 µM (MKN-45 [12]) [%]	Activity (MKN-45 [13]) [%]	Activity (MKN-45 [14]) [%]	viability at 26 µM (HT-29 [15]) [%]	Activity (MKN-45 [16]) [%]	Activity (HUVEC [17]) [%]	Activity (HUVEC [18]) [%]	IC50 [19] [µM]	Activity (HT-29 [20]) [%]
COc1cc(OC)cc(C2=C(c3c[nH]c4ncccc34)C(=O)NC2=O)c1	24.8	118	57	25	62.1	54.3	40.5	118	31.8	59.4	49.2	60.4	55.7	45.8	43	12.7	–	–	–	–
COc1cc(C2=C(c3c[nH]c4cccnc34)C(=O)NC2=O)cc(OC)c1OC	–	–	–	10	–	–	65.8	–	–	–	–	–	–	–	–	–	16.3	14.2	≥ 1.5	–
CCc1c2c(nc3ccc(OC(=O)N4CCC(N5CCCCC5)CC4)cc13)-c1cc3c(c(=O)n1C2)COC(=O)[C@]3(O)CC [IRINOTECAN]	–	–	–	–	–	–	–	–	–	–	–	–	–	–	–	–	–	–	–	18.3
